High-throughput results (PubChem)
A selection: hits, their analogues and other compounds. The true share with any hit is near 1.8%.
M4 PAM – positive allosteric modulators of human muscarinic M4 receptor. 0.4% of 360,000 active. P08173. CHO-K1 hM4/Gqi5, Fluo-8 calcium fluorescence, ACh EC20; 0% = ACh EC20, 100% = maximal ACh. activation, % at 3 µM;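 active means activation above its plate's cutoff, the mean activation of sample wells plus 3 SD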
CHRM5 agonist – CHRM5 agonism in calcium assay. P08912. CHO-K1 hM5 cells, Fluo-8 calcium fluorescence; 0% DMSO wells, 100% maximal acetylcholine response. activation, % at 3 µM. 0.19% of 360,000 active;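 active means activation above the run's mean over test compounds plus 3 SD, cut at about 23% in these data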;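 further: signal is peak over basal fluorescence ratio across the kinetic read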
Target sequence (P08912 whole entry, looked up): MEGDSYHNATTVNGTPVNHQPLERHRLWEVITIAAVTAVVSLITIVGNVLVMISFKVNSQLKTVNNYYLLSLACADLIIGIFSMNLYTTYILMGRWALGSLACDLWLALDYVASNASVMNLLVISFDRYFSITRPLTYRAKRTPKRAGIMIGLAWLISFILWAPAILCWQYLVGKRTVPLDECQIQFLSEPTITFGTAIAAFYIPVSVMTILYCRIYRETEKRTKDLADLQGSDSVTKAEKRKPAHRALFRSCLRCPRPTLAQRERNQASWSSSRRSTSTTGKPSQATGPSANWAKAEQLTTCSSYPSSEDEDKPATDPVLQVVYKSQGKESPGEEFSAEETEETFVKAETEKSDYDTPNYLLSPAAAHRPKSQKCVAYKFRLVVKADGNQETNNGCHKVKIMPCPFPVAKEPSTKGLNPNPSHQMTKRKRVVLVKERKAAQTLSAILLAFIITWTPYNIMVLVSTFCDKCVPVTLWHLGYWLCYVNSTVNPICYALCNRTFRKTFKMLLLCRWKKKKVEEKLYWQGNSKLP
CHRM5 antagonist – antagonists of human muscarinic M5 receptor (CHRM5); CHO-hM5 cells, Fluo-8 calcium fluorescence, ACh EC80; inhibition, % at 3 µM; 0.59% of 360,000 active;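 active means inhibition above a per-plate cutoff, the mean of that plate's test compounds plus 3 SD, cut at about 27% in these data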;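 further: 0% = acetylcholine EC80 with DMSO and 100% = DMSO without agonist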
M4 ag – CHRM4 agonism in calcium assay. P08173. CHO-K1 hM4/Gqi5, Fluo-8 calcium fluorescence; vehicle 0%, full acetylcholine response 100%. activation, % at 3 µM. 0.14% of 360,000 active. AID 624127;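 active means activation above the run mean over all test wells plus 3 SD, cut at about 32% in these data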;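 further: peak over basal fluorescence ratio per well then scaled between controls; 0% = DMSO wells and 100% = acetylcholine at EC100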
CHRM5 PAM – positive allosteric modulators of human muscarinic M5 receptor | P08912 | CHO-K1 hM5, Fluo-8 calcium, ACh EC20 PAM; 0% = ACh EC20, 100% = ACh EC100 | activation, % at 3 µM | 0.3% of 360,000 active;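 active means activation above the run cutoff, the mean activation of all test compounds plus 3 SD, cut at about 18% in these data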
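Probe or stimulus: acetylcholine, EC20 level; Assay system: human M5 receptor in CHO-K1 cells; Schedule: compound preincubation 140 s before EC20 acetylcholine addition; Technique: intracellular calcium via Fluo-8 fluorescence; Dosing: single-point, 3 µM nominal; Read-out basis: percent activation from peak-over-basal fluorescence ratio, scaled EC20-to-EC100 acetylcholine; Repeats: one well per compound, no replicates.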
CHRM4 antagonist – antagonists of human muscarinic M4 receptor (CHRM4). P08173. CHO-hM4 cells, ACh EC80, Fluo-8 calcium fluorescence. inhibition, % at 3 µM. 0.73% of 360,000 active. AID 624125;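 active means inhibition above its plate's cutoff, the mean inhibition of sample wells plus 3 SD, cut at about 27% in these data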;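 further: 0% = acetylcholine EC80 with DMSO and 100% = DMSO without agonist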
Numbers without * were called inactive; ! = not confirmed by another sample.

SMILES	M4 PAM	CHRM5 agonist	CHRM5 antagonist	M4 ag	CHRM5 PAM	CHRM4 antagonist
COc1ccc(C(=O)Oc2ccc3oc(=O)sc3c2)cc1	-22.8	0.7	8.6	5.2	-0.6	57.6*
Cc1cc(OCC(=O)Nc2ccc(CN3CCCCC3)cc2)ccc1Cl	-21.3	1.7	19.4	36.3*	-15.2	18.5
CCOC(=O)C1CCCN(C(=O)C2c3ccccc3Oc3ccccc32)C1 (configuration not stated)	2.7	27.1*	2.5	20.4	-8.5	15.8
CCOC(=O)c1ccc(CNCc2ccccc2)cc1	-15.3	-7.2	4.8	0.9	-11.8	39.6*
CCn1c(=O)c([N+](=O)[O-])c(Cl)c2ccccc21	-20.9	0.7	22.9	6.6	-13.6	38.6*
CCc1cccc(N(C)C(N)=Nc2cccc3ccccc23)c1	-6.3	1.6	0.6	0.8	-0.9	6.7
O=C(COC(=O)c1cc[n+]([O-])cc1)Nc1cccc(Br)c1	0.1	0.7	2.8	0.8	-2.2	2.2
NC(Cc1ccc(F)cc1)c1csc(NC(=O)NC(c2ccccc2)c2ccccc2)n1 (configuration not stated)	6.6	2.1	3.2	17.3	-1.2	27.8*
O=C(Oc1cccc2cccnc12)c1ccc(N2C(=O)C3C4CCC(C4)C3C2=O)cc1 (configuration not stated)	25.6*	1.6	1.5	1.1	7.5	9.7
COc1cccc(N2CCN(C(=O)c3cccn4c(=O)c5c(C)c(C)sc5nc34)CC2)c1	3.0	7.6	-14.6	2.0	18.6*	2.4
O=C(OCCN1CCOCC1)c1ccc(Cl)cc1Cl	14.6*	2.9	-5.7	1.0	1.2	-8.1
COc1cc(/C=N/NC(=O)c2nc3ccccn3c2C)cc(OC)c1O	-3.7	1.9	-4.5	1.2	18.6*	-2.0
Cc1ccc(CN2CC(C(=O)N3CC(C)CC(C)C3)CC2=O)cc1 (configuration not stated)	2.6	2.4	5.2	0.3	3.6	3.3
O=[N+]([O-])c1ccc(N/N=C/c2c[nH]c3ccccc23)cc1	-9.5	3.0	28.0*	17.5	-18.4	20.6
COc1cc(Cl)c(C)cc1NC(=O)c1ccc(NS(=O)(=O)c2ccc(F)c(F)c2)cc1	20.0*	1.2	5.0	0.3	7.6	-9.4
NC(N)=N/N=C/c1c(Cl)cccc1Cl	-5.3	29.2*!	-1.6	12.7	-15.3	-8.2
CC1(C)CC(=O)c2c(O)cc(OCC(=O)Nc3ccc(CCO)cc3)cc2O1	-0.2	11.1	8.2	16.5	-13.3	-11.7
O=S(=O)(Nc1ccc(F)cc1)c1ccc(S(=O)(=O)N2CCOCC2)cc1	-2.7	27.0*	0.3	17.7	-4.8	2.6
O=C(Nc1ccccc1-c1ccccc1)NC1CC2CCCC(C1)N2CCc1ccccc1 (configuration not stated)	-16.9	-10.0	14.8	0.1	-18.4	29.4*
C[C@H](CO)N1C[C@H](C)[C@@H](CN(C)C(=O)Nc2ccccc2)Oc2c(NC(=O)Nc3ccc4c(c3)OCO4)cccc2C1=O	4.4	0.5	9.2	5.7	-13.2	-7.6
COc1ccc(C(=O)Nc2ccccc2C(=O)N2CCOCC2)cc1OC	-2.2	0.9	6.1	1.6	2.2	-9.5
Cc1ccc(NC(=S)NC2CCSc3ccccc32)cc1C (configuration not stated)	-18.5	-4.8	28.2*	5.5	-18.8	51.9*
C[C@H](CO)N1C[C@H](C)[C@@H](CN(C)C(=O)Nc2ccc3c(c2)OCO3)Oc2ccc(NC(=O)Cn3cnnn3)cc2C1=O	5.4	0.9	13.0	-0.3	-5.0	2.6
Cc1ccc(-c2csc3ncn(C(C)C(=O)O)c(=O)c23)cc1 (configuration not stated)	-1.9	0.9	-1.8	0.0	2.5	5.8
CC(C)OC(=O)c1c(NC(=O)CCC(=O)O)sc2c1CCCCC2	21.4*	-2.5	-0.9	1.0	15.6	15.7
O=C(O)CCN1CCc2ccccc2C1c1ccncc1 (configuration not stated)	-1.5	-2.0	-12.8	-0.1	13.4	-7.3
CN(C)S(=O)(=O)c1cccc(NC(=O)COC(=O)CNC(=O)c2cccc([N+](=O)[O-])c2)c1	-9.8	4.0	0.1	1.7	0.3	9.1
CCN(CC)CCC(O)(c1ccccc1)C1CCCCC1 (configuration not stated)	-16.0	-22.4	89.5*	0.2	-32.6	84.6*
